The source of these data is ChEMBL document CHEMBL1152557, “Solution-phase parallel synthesis of substituted chalcones and their antiparasitary activity against Giardia lamblia” (Bioorg Med Chem, 2009).

Each structure is given as a SMILES string. Converted amounts (≈) assume the structure as drawn. The source made the active and inactive calls. No cut-off for these calls is given here.

Format in all cases: functional, organism-based
In one experiment the test system is Pseudomonas aeruginosa. Nature of the experiment: Antimicrobial activity against Pseudomonas aeruginosa ATCC 27853 up to 100 ug/mL by broth microdilution assay. (In general: Broth dilution looks for growth in wells or tubes with falling amounts of substance.)
The next experiment has as its system Enterococcus faecalis. Put plainly: Antimicrobial activity against Enterococcus faecalis ATCC 29212 up to 100 ug/mL by broth microdilution assay.
The subject of another experiment is Escherichia coli. Put plainly: Antimicrobial activity against Escherichia coli ATCC 25922 up to 100 ug/mL by broth microdilution assay.
Experiment [1] relates to Giardia intestinalis. Nature of the experiment: Antigiardial activity against Giardia lamblia WB (ATCC 30957) trophozoites after 24 hrs by trypan blue assay. As to conditions: Giardia duodenalis; for LC50: read-out: LD50 (the source's name). In outline: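 Mid-log trophozoites, ice-chilled 20 min and counted by hemocytometer, 1.5 × 10⁵ cells per well in 1.5 mL final volume, incubated 24 h at 37 °C with compounds (DMSO stock diluted in medium, DMSO ≤5% v/v) at 100 µg/mL, then 1–100 µg/mL for selected ones. Metronidazole 1–5 µg/mL and DMSO controls. Plates ice-chilled 20 min, cells resuspended, counted. Mortality by trypan blue staining and absence of motility. IC50 and LD50 by probit analysis.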

The subject of the next experiment is Staphylococcus aureus. Put plainly: Antimicrobial activity against Staphylococcus aureus ATCC 29213 up to 100 ug/mL by broth microdilution assay.
Experiment [2] deals with Giardia intestinalis. Nature of the experiment: Antigiardial activity against Giardia lamblia WB (ATCC 30957) trophozoites assessed as mild activity after 24 hrs by trypan blue assay. As to conditions: Giardia duodenalis. The gist of the method: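 Mid-log trophozoites chilled on ice 20 min, resuspended and counted by hemocytometer; 1.5 × 10⁵ cells per well, final volume 1.5 mL, incubated 24 h at 37 °C with compound (DMSO stock diluted in medium, DMSO ≤5% v/v) at 100 µg/mL. Plates re-chilled on ice 20 min before counting. Mortality from trypan blue staining plus loss of motility. Controls: metronidazole 1–5 µg/mL, DMSO vehicle.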

A word on the IC50: it is the point on the concentration scale where inhibition reaches its midpoint. High values mean weaker potency, low ones greater potency. In the case of `COc1ccc(C(=O)/C=C/c2ccc(Cl)cc2)cc1`, the result in the experiment with Pseudomonas aeruginosa, in the experiment on Enterococcus faecalis, in the experiment on Escherichia coli and in the experiment with Staphylococcus aureus was inactive. In the experiment with Giardia intestinalis [1], this compound had an IC50 of 15 µg/mL (≈ 55.1 µM). Also, in the experiment on Giardia intestinalis [1], the LC50 came out at 7.52 µg/mL (≈ 27.6 µM).

For `COc1ccc(/C=C/C(=O)c2ccc(OC)cc2)cc1`, the outcome in the experiment on Pseudomonas aeruginosa, in the experiment on Enterococcus faecalis, with Escherichia coli and with Staphylococcus aureus was inactive. Further, in the experiment on Giardia intestinalis [2], the outcome was Active.

As to `Cc1ccc(/C=C/C(=O)c2ccc(F)cc2)cc1`, the outcome with Pseudomonas aeruginosa, with Enterococcus faecalis, with Escherichia coli and with Staphylococcus aureus was inactive. In the experiment with Giardia intestinalis [1], this compound came in with an IC50 of 15.3 µg/mL (≈ 63.7 µM). Besides, the LC50 in the experiment with Giardia intestinalis [1] is 9.67 µg/mL (≈ 40.2 µM).

In the case of `COc1ccc(C(=O)/C=C/c2ccccc2)cc1`, the result in the experiment on Pseudomonas aeruginosa, in the experiment with Enterococcus faecalis, in the experiment on Escherichia coli and in the experiment on Staphylococcus aureus was inactive. The outcome with Giardia intestinalis [2] was Active.

In the case of `COc1ccc(C(=O)/C=C/c2ccccc2F)cc1`, the result in the experiment on Pseudomonas aeruginosa, in the experiment on Enterococcus faecalis, with Escherichia coli and in the experiment with Staphylococcus aureus was inactive. The same compound showed an IC50 in the experiment on Giardia intestinalis [1] of 12.7 µg/mL (≈ 49.6 µM). Further, in the experiment with Giardia intestinalis [1], the LC50 worked out at 1.99 µg/mL (≈ 7.77 µM).

With `COc1ccc(/C=C/C(=O)c2ccccc2)cc1`, the outcome with Pseudomonas aeruginosa, in the experiment with Enterococcus faecalis, with Escherichia coli and with Staphylococcus aureus was inactive. In the experiment with Giardia intestinalis [2], the result was Active.

With `COc1ccc(C(=O)/C=C/c2ccc(OC)cc2OC)cc1`, the outcome in the experiment on Pseudomonas aeruginosa, in the experiment on Enterococcus faecalis, in the experiment on Escherichia coli and in the experiment on Staphylococcus aureus was inactive. In addition, the outcome in the experiment on Giardia intestinalis [2] was Active.

For `COc1ccc(/C=C/C(=O)c2ccc(Cl)cc2)cc1`, the outcome in the experiment on Pseudomonas aeruginosa, in the experiment on Enterococcus faecalis, in the experiment on Escherichia coli and in the experiment on Staphylococcus aureus was inactive. Moreover, in the experiment with Giardia intestinalis [2], the result was Active.

In the case of `Cc1ncc([N+](=O)[O-])n1CCO` [METRONIDAZOLE], in the experiment with Giardia intestinalis [1], the concentration for half-maximal inhibition (IC50) was 2.88 µg/mL (≈ 16.8 µM) and the LC50 stood at 1.63 µg/mL (≈ 9.52 µM).

In the case of `Cc1ccc(/C=C/C(=O)c2ccccc2)cc1`, the outcome with Pseudomonas aeruginosa, in the experiment on Enterococcus faecalis, in the experiment with Escherichia coli and in the experiment with Staphylococcus aureus was inactive. Besides, the result in the experiment on Giardia intestinalis [2] was Active.
